Source: ChEMBL document CHEMBL3525966, “Compartmental and enzyme kinetic modeling to elucidate the biotransformation pathway of a centrally acting antitrypanosomal prodrug” (Drug Metab Dispos, 2013)

What was measured:
Cytochrome P450 1A2 [1] = target: T1, Cytochrome P450 1A2 (Homo sapiens, UniProt P05177); experiment: Activity at human recombinant CYP1A2-mediated drug metabolism treated with 5 uM DB868 after 180 mins incubation by HPLC-UV chromatography; type: ADME; details: recombinant enzyme, 15 min, in the assay text read “15 mins” for “180 mins”
T1 sequence (P05177 whole entry): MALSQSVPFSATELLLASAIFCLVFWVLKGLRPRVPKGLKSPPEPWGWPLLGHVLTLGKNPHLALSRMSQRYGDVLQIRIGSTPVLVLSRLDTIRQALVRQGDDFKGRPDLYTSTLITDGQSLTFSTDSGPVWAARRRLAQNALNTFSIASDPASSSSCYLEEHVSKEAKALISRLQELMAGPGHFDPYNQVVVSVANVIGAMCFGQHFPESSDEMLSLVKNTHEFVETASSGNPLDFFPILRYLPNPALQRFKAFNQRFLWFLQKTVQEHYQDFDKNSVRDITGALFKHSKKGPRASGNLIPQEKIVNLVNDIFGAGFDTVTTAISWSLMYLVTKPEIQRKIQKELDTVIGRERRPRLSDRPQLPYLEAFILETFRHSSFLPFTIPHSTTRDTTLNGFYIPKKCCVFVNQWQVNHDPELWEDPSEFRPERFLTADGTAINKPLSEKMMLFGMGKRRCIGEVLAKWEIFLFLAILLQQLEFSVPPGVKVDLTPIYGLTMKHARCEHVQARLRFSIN
Summary of the method: (§1)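 Insect-cell-expressed human or rat P450 (with NADPH-P450 reductase, some also with cytochrome b5) at 0.1 pmol/µL in 100 mM potassium phosphate pH 7.4 with 10 mM MgCl2. DB868 (for M1) or M1 (for M2) was added at 5 µM (0.5% DMSO) and started with 2 mM NADPH. Stopped after 15 min with ice-cold acetonitrile, then HPLC-UV. Duplicate incubations.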

Liver microsome [2] = experiment: Prodrug conversion in human liver microsomes assessed as elution time treated with 10 uM DB868 after 180 mins incubation by HPLC-UV chromatography; type: ADME; details: 3 h
Summary of the method: (§2)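 HLM or RLM (0.5 mg/mL) were incubated in triplicate in 100 mM phosphate pH 7.4 with 10 mM MgCl2 and an NADPH-regenerating system (1 mM NADP+, glucose 6-phosphate, G6PDH). DB868 was 10 µM. Sampled up to 180 min. Prodrug and metabolites were measured by HPLC-UV at 359 nm and expressed relative to initial prodrug; DB829 LLOQ 50 nM.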

Cytochrome P450 1A2 [3] = target: T2, Cytochrome P450 1A2 (Rattus norvegicus, UniProt P04799); experiment: Drug metabolism in rat recombinant CYP1A2 treated with at 5 uM DB868 after 180 mins incubation by HPLC-UV chromatography; type: ADME; details: recombinant enzyme, 15 min, in the assay text read “15 mins” for “180 mins”; summary of the method: as §1
T2 sequence (P04799 whole entry): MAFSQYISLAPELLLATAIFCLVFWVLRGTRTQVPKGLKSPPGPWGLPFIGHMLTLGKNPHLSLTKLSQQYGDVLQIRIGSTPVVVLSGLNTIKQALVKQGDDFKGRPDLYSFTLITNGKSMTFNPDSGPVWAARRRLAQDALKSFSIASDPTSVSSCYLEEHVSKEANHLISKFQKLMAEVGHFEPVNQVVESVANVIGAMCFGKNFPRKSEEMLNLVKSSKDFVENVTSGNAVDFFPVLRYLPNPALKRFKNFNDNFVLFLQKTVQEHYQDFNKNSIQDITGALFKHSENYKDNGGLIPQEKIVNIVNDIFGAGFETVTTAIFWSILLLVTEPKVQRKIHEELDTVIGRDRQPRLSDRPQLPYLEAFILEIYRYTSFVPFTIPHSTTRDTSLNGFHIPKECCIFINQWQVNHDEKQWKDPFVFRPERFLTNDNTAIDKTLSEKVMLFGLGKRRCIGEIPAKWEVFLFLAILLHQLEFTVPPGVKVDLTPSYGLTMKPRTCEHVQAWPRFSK

[4] = Drug metabolism in sandwich-cultured human hepatocytes treated with 10 uM DB868 after 24 hrs of incubation by HPLC-MS/MS analysis; type: ADME, cell-based, Hepatocyte
Summary of the method: (§3)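 Sandwich-cultured hepatocytes were used on day 5 (human) or day 4 (rat) and rinsed with warm phenol-red-free DMEM. They were then exposed to 10 µM DB868 (0.1–0.2% DMSO) at 37°C. Medium and methanol/water cell lysates were collected at 0.5, 2, 4 and 24 h. Analytes were quantified by HPLC/MS/MS with deuterated internal standards; protein by Bradford. Replicates: 6 (human) or 4 (rat).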

Liver microsome [5] = experiment: Prodrug conversion in rat liver microsomes assessed as elution time treated with 10 uM DB868 after 180 mins incubation by HPLC-UV chromatography; type: ADME; details: 3 h; summary of the method: as §2
[6] = Drug metabolism in sandwich-cultured human hepatocytes treated with 10 uM DB868 after 4 hrs of incubation by HPLC-MS/MS analysis; type: ADME, cell-based, Hepatocyte; summary of the method: as §3
Cytochrome P450 4F1 = target: T3, Cytochrome P450 4F1 (Rattus norvegicus, UniProt P33274); experiment: Drug metabolism in rat recombinant […] treated with at 5 uM DB868 after 180 mins incubation by HPLC-UV chromatography; type: ADME; details: recombinant enzyme, 3 h
T3 sequence (P33274 whole entry): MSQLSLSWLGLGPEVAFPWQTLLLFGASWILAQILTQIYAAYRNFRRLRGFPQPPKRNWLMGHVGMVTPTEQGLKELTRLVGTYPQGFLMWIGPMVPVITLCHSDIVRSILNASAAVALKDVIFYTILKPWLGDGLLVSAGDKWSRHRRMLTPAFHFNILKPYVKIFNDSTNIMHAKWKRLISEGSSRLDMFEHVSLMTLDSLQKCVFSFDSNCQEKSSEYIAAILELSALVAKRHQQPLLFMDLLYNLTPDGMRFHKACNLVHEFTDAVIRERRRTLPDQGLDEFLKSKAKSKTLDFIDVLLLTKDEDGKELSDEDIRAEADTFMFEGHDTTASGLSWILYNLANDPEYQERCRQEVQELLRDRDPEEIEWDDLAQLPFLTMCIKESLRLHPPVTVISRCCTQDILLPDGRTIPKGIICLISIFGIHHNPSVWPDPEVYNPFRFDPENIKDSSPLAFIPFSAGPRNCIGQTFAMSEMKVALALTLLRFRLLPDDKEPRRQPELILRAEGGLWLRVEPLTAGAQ

Cytochrome P450 3A4 [7] = target: T4, Cytochrome P450 3A4 (Homo sapiens, UniProt P08684); experiment: Activity at human recombinant CYP3A4-mediated drug metabolism treated with 5 uM DB868 after 180 mins incubation by HPLC-UV chromatography; type: ADME; details: recombinant enzyme, 15 min, in the assay text read “15 mins” for “180 mins”; summary of the method: as §1
Liver microsome [8] = experiment: Drug metabolism in human liver microsomes assessed as (3Z,3'Z)-6,6'-(furan-2,5-diyl)bis(N'-hydroxynicotinimidamide) formation measured by HPLC-MS/MS analysis; type: ADME
Summary of the method: (§4)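 M2 formation kinetics: HLM (0.5 mg/mL) with M1 at 0.1–25 µM in phosphate pH 7.4 with MgCl2, started with 2 mM NADPH. Run 5 min in triplicate under initial-rate conditions. Quantified by HPLC/MS/MS and fitted to the Hill equation (S50, Vmax, n).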

Liver microsome [9] = experiment: Drug metabolism in human liver microsomes assessed as (3Z,3'Z)-6,6'-(furan-2,5-diyl)bis(N'-hydroxynicotinimidamide) formation measured per mg of protein by HPLC-MS/MS analysis; type: ADME; summary of the method: as §4
Cytochrome P450 3A4 [10] = target: T4, Cytochrome P450 3A4; experiment: Drug metabolism in human recombinant CYP3A4 treated with at 5 uM DB868 after 15 mins incubation by HPLC-UV chromatography; details: recombinant enzyme
Cytochrome P450 4F2 = target: T5, Cytochrome P450 4F2 (Homo sapiens, UniProt P78329); experiment: Activity at human recombinant CYP4F2-mediated drug metabolism treated with 5 uM DB868 […] by HPLC-UV chromatography; type: ADME; details: recombinant enzyme, 3 h
T5 sequence (P78329 whole entry): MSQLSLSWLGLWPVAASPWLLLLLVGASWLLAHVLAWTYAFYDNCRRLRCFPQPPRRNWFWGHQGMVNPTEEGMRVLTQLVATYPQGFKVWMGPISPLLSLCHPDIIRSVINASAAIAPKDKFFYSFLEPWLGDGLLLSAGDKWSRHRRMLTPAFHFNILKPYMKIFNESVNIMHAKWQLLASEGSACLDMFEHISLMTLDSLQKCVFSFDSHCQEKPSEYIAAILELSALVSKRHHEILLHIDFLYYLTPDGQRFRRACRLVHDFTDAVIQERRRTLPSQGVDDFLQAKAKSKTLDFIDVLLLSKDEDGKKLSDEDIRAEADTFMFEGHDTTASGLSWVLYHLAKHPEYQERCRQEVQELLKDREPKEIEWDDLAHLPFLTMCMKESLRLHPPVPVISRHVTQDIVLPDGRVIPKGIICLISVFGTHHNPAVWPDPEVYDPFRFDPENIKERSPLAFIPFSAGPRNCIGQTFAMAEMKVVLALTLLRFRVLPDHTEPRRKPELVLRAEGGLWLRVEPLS

[11] = Drug metabolism in sandwich-cultured rat hepatocytes treated with 10 uM DB868 after 4 hrs of incubation by HPLC-MS/MS analysis; type: ADME, cell-based, Hepatocyte; summary of the method: as §3
Liver microsome [12] = experiment: Drug level in human liver microsomes treated with 10 uM DB868 prodrug after 180 mins incubation by HPLC-UV chromatography relative to initial prodrug concentration; type: ADME; details: 3 h; summary of the method: as §2
Liver microsome [13] = experiment: Prodrug conversion in rat liver microsomes treated with 10 uM DB868 after 180 mins incubation by HPLC-UV chromatography; type: ADME; details: 3 h; summary of the method: as §2
[14] = Drug metabolism in sandwich-cultured rat hepatocytes treated with 10 uM DB868 after 24 hrs of incubation by HPLC-MS/MS analysis; type: ADME, cell-based, Hepatocyte; summary of the method: as §3
[15] = Ratio of drug metabolism in sandwich-cultured human hepatocytes to drug metabolism in sandwich-cultured rat hepatocytes treated with 10 uM DB868 after 24 hrs of incubation by HPLC-MS/MS analysis

T4 sequence (P08684 whole entry): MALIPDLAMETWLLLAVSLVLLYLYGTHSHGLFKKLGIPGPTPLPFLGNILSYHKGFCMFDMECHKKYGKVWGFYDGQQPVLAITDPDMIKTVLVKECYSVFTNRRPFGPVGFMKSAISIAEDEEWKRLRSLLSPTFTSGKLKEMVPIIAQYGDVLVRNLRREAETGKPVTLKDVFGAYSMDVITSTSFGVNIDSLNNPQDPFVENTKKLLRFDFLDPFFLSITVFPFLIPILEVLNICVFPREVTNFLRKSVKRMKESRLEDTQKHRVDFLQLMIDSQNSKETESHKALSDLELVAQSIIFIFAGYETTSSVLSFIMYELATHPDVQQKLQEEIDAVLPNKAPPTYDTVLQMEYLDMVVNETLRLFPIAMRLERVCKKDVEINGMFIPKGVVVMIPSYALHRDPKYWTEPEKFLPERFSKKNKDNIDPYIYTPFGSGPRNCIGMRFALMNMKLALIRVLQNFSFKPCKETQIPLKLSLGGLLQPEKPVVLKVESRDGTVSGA

SMILES	Drug metabolism (Cytochrome P450 1A2 [1])	Retention_time (Liver microsome [2])	Drug metabolism (Cytochrome P450 1A2 [3])	Drug metabolism [4]	Retention_time (Liver microsome [5])	Drug metabolism [6]	Drug metabolism (Cytochrome P450 4F1)	Drug metabolism (Cytochrome P450 3A4 [7])	S50 (Liver microsome [8])	Vmax (Liver microsome [9])	Drug metabolism (Cytochrome P450 3A4 [10])	Drug metabolism (Cytochrome P450 4F2)	Drug metabolism [11]	Drug metabolism (Liver microsome [12])	Drug metabolism (Liver microsome [13])	Drug metabolism [14]	Ratio [15]
N=C(NO)c1ccc(-c2ccc(-c3ccc(C(=N)NO)cn3)o2)nc1	metabolite_detected	10.5 min	metabolite_detected	metabolite_detected	10.5 min	metabolite_detected											
Cl.N=C(N)c1ccc(-c2ccc(-c3ccc(C(=N)N)cn3)o2)nc1		5.8 min		metabolite_detected										metabolite_detected	metabolite_not_detected	metabolite_detected	7800
N=C(N)c1ccc(-c2ccc(-c3ccc(/C(N)=N/O)cn3)o2)nc1		8.3 min			8.3 min												

Continued, values first:

Drug metabolism (Cytochrome P450 1A2 [1])	Retention_time (Liver microsome [2])	Drug metabolism (Cytochrome P450 1A2 [3])	Drug metabolism [4]	Retention_time (Liver microsome [5])	Drug metabolism [6]	Drug metabolism (Cytochrome P450 4F1)	Drug metabolism (Cytochrome P450 3A4 [7])	S50 (Liver microsome [8])	Vmax (Liver microsome [9])	Drug metabolism (Cytochrome P450 3A4 [10])	Drug metabolism (Cytochrome P450 4F2)	Drug metabolism [11]	Drug metabolism (Liver microsome [12])	Drug metabolism (Liver microsome [13])	Drug metabolism [14]	Ratio [15]	SMILES
metabolite_detected	14.5 min	metabolite_detected		14.5 min	metabolite_detected	metabolite_detected	metabolite_detected	18 µM	180 pmol/min	metabolite_detected	metabolite_detected	metabolite_detected					CO/N=C(/N)c1ccc(-c2ccc(-c3ccc(/C(N)=N/O)cn3)o2)nc1
	12.3 min		metabolite_detected	12.3 min	metabolite_detected							metabolite_detected			metabolite_detected		CO/N=C(\N)c1ccc(-c2ccc(-c3ccc(C(=N)N)cn3)o2)nc1
